According to ChEMBL document CHEMBL4840303, “Design, synthesis, biological evaluation and pharmacophore model analysis of novel tetrahydropyrrolo[3,4-c]pyrazol derivatives as potential TRKs inhibitors” (Eur J Med Chem, 2021):

Tests used:
KM12 [1] = assay: Cell cycle arrest in human KM12 cells assessed as accumulation of cells at less G1 phase at 1000 nM measured after 48 hrs by AnnexinV-FITC/PI staining based flowcytometry method relative to control; format: functional
[2] = MRT in Sprague dawley rat at 1 mg/kg, iv; format: ADME, organism-based; conditions: in vivo
Summary of the method: (§1)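 Male-unspecified SD rats, n = 3 per group, single i.v. dose 1 mg/kg or oral 3 mg/kg. Blood drawn into heparin tubes at set times, centrifuged at 4 °C, plasma quantified by LC-MS/MS; noncompartmental parameters fitted.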

[3] = molecular target: NT-3 growth factor receptor (Homo sapiens, UniProt Q16288); assay: Inhibition of recombinant His-tagged human TRKC expressed in baculovirus expression system at 1 uM measured by select screen assay relative to control
NT-3 growth factor receptor, sequence (Q16288 32-839 limits assumed): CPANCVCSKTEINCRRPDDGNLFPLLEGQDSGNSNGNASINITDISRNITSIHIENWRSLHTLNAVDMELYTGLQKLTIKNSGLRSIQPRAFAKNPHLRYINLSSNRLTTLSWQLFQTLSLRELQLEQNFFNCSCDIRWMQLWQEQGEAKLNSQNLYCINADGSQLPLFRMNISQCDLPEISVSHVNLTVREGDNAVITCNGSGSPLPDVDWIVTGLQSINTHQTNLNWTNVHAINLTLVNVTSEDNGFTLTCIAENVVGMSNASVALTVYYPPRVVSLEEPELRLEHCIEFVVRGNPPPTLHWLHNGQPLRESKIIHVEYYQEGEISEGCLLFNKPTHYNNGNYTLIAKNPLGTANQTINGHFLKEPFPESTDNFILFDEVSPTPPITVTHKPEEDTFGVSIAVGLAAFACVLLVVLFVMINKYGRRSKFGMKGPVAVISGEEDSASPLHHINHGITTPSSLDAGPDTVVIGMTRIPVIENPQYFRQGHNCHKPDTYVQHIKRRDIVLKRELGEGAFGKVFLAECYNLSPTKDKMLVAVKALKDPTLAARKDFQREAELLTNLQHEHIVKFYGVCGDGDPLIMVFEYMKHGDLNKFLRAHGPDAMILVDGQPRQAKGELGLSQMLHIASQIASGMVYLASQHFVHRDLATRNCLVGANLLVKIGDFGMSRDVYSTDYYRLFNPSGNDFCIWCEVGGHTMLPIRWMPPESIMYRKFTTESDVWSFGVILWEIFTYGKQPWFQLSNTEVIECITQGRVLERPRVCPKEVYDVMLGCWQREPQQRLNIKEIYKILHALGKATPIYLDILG
Summary of the method: (§2)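 Single-concentration profiling at 1.0 µM in a 28-kinase SelectScreen panel; percent inhibition reported.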

KM12 [4] = assay: Induction of apoptosis in human KM12 cells assessed as early apoptotic cells at 250 nM measured after 48 hrs by AnnexinV-FITC/PI staining based flowcytometry assay relative to control; format: functional
Summary of the method: (§3)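 They were detached with trypsin, washed twice in PBS, and 10^5 cells were suspended in Annexin V binding buffer. Cells were stained with FITC-Annexin V and PI for 10 min at room temperature in the dark, diluted with PBS and analysed by flow cytometry.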

[5] = Stability in human plasma assessed as compound remaining incubated for 10 mins by LC-MS/MS analysis; format: ADME, cell-free; conditions: read-out: Stability
Summary of the method: (§4)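 Pooled frozen human plasma thawed at 37 °C, centrifuged to remove clots, pH adjusted to 7.4 if required. Spiked to 2 µM final (from 100 µM dosing solution), in duplicate, incubated at 37 °C in a water bath. Sampled at 0, 10, 30, 60 and 120 min, quenched with acetonitrile stop solution containing internal standards, centrifuged, and supernatant analysed by LC-MS/MS for percent remaining.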

THLE-2 = assay: cells; conditions: Homo sapiens, THLE-2, 72 h
KM12 [6] = assay: Induction of apoptosis in human KM12 cells assessed as necrotic cells at 125 nM measured after 48 hrs by AnnexinV-FITC/PI staining based flowcytometry assay relative to control; format: functional; summary of the method: as §3
[7] = Stability in human plasma assessed as half life incubated for 0 mins by LC-MS/MS analysis; format: ADME, cell-free; summary of the method: as §4
[8] = molecular target: RAC-alpha serine/threonine-protein kinase (Homo sapiens) (UniProt P31749); assay: Inhibition of recombinant His-tagged human full length AKT1 expressed in baculovirus expression system at 1 uM measured by select screen assay relative to control; summary of the method: as §2
RAC-alpha serine/threonine-protein kinase (Homo sapiens), sequence (P31749 whole entry): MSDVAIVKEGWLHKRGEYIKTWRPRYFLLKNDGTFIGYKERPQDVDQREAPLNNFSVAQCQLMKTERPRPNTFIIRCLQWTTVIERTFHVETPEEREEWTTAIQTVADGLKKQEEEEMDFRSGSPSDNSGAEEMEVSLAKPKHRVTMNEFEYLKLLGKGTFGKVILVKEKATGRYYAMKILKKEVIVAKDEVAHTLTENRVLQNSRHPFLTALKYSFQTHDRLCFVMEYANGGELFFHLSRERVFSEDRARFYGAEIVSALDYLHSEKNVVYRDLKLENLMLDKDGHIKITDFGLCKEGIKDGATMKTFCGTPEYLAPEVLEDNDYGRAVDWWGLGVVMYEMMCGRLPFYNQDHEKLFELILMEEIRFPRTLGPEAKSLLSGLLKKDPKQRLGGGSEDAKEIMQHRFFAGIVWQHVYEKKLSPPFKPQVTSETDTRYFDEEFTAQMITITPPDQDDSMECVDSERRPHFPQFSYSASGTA

[9] = molecular target: Hepatocyte growth factor receptor (Homo sapiens) (UniProt P08581); assay: Inhibition of recombinant His-tagged human MET expressed in baculovirus expression system at 1 uM measured by select screen assay relative to control; summary of the method: as §2
Hepatocyte growth factor receptor (Homo sapiens), sequence (P08581 whole entry): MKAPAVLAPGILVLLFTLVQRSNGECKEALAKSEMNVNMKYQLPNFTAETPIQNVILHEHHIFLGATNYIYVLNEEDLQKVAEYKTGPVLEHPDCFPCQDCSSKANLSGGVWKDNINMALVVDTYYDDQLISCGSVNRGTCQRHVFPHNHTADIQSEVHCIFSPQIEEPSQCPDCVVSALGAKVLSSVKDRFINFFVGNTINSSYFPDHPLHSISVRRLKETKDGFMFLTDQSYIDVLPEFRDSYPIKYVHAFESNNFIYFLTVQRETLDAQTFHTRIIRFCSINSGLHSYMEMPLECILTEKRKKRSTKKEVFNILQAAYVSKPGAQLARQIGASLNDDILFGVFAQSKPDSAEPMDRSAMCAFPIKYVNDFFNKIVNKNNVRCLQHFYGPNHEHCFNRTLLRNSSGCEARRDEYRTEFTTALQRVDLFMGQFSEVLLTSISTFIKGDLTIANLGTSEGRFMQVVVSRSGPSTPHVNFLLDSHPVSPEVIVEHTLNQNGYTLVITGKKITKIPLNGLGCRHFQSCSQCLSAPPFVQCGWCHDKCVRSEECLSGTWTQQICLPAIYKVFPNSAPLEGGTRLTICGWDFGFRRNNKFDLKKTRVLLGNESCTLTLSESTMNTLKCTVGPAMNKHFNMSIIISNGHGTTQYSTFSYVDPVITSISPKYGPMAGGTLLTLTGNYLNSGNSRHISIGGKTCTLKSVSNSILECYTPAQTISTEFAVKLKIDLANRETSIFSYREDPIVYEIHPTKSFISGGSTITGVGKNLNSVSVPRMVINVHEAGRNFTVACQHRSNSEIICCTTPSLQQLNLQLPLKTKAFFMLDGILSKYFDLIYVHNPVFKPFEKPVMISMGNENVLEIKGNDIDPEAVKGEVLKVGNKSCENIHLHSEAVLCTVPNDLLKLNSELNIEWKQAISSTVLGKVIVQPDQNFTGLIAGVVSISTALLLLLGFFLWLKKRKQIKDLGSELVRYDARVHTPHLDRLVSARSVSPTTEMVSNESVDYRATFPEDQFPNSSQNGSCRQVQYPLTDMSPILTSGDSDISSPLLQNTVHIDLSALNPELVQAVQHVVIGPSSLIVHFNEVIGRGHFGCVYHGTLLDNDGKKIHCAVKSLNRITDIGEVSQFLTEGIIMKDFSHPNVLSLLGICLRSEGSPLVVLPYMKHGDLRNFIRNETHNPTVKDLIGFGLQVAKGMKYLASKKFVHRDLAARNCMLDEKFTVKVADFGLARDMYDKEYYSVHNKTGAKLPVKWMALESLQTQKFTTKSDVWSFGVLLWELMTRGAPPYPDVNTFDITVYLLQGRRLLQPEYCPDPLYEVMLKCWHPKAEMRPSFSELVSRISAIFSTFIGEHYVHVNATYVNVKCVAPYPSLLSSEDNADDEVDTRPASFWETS

KM12 [10] = assay: Cell cycle arrest in human KM12 cells assessed as accumulation of cells at greater G1 phase at 125 nM measured after 48 hrs by AnnexinV-FITC/PI staining based flowcytometry method relative to control; format: functional
KM12 [11] = assay: cells; conditions: Homo sapiens, KM12, 72 h
KM12 [12] = assay: Cell cycle arrest in human KM12 cells assessed as accumulation of cells at S phase at 125 nM measured after 48 hrs by AnnexinV-FITC/PI staining based flowcytometry method relative to control; format: functional
[13] = molecular target: Tyrosine-protein kinase JAK2 (Homo sapiens) (UniProt O60674); assay: Inhibition of recombinant GST-tagged human JAK2 expressed in baculovirus expression system at 1 uM measured by select screen assay relative to control; summary of the method: as §2
[14] = molecular target: High affinity nerve growth factor receptor (Homo sapiens, UniProt P04629); assay: Inhibition of N-terminal GST-tagged human TRKA (436 to 790 residues) expressed in baculovirus infected Sf21 cells using TK as substrate in presence of ATP measured after 30 mins by HTRF assay
[15] = AUC (0 to infinity) in Sprague dawley rat at 1 mg/kg, iv; format: ADME, organism-based; design: time infinity, route intravenous, dose 1 mg/kg; conditions: in vivo
Summary of the method: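 Blood was collected into heparin tubes at specified time points and centrifuged at once (4 °C, 4000 rpm, 20 min). Plasma levels were quantified by LC-MS/MS. Parameters came from noncompartmental analysis.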

[16] = molecular target: Proto-oncogene tyrosine-protein kinase ROS (Homo sapiens) (UniProt P08922); assay: Inhibition of recombinant GST-tagged human ROS1 expressed in baculovirus expression system at 1 uM measured by select screen assay relative to control; summary of the method: as §2
Proto-oncogene tyrosine-protein kinase ROS (Homo sapiens), sequence (P08922 whole entry): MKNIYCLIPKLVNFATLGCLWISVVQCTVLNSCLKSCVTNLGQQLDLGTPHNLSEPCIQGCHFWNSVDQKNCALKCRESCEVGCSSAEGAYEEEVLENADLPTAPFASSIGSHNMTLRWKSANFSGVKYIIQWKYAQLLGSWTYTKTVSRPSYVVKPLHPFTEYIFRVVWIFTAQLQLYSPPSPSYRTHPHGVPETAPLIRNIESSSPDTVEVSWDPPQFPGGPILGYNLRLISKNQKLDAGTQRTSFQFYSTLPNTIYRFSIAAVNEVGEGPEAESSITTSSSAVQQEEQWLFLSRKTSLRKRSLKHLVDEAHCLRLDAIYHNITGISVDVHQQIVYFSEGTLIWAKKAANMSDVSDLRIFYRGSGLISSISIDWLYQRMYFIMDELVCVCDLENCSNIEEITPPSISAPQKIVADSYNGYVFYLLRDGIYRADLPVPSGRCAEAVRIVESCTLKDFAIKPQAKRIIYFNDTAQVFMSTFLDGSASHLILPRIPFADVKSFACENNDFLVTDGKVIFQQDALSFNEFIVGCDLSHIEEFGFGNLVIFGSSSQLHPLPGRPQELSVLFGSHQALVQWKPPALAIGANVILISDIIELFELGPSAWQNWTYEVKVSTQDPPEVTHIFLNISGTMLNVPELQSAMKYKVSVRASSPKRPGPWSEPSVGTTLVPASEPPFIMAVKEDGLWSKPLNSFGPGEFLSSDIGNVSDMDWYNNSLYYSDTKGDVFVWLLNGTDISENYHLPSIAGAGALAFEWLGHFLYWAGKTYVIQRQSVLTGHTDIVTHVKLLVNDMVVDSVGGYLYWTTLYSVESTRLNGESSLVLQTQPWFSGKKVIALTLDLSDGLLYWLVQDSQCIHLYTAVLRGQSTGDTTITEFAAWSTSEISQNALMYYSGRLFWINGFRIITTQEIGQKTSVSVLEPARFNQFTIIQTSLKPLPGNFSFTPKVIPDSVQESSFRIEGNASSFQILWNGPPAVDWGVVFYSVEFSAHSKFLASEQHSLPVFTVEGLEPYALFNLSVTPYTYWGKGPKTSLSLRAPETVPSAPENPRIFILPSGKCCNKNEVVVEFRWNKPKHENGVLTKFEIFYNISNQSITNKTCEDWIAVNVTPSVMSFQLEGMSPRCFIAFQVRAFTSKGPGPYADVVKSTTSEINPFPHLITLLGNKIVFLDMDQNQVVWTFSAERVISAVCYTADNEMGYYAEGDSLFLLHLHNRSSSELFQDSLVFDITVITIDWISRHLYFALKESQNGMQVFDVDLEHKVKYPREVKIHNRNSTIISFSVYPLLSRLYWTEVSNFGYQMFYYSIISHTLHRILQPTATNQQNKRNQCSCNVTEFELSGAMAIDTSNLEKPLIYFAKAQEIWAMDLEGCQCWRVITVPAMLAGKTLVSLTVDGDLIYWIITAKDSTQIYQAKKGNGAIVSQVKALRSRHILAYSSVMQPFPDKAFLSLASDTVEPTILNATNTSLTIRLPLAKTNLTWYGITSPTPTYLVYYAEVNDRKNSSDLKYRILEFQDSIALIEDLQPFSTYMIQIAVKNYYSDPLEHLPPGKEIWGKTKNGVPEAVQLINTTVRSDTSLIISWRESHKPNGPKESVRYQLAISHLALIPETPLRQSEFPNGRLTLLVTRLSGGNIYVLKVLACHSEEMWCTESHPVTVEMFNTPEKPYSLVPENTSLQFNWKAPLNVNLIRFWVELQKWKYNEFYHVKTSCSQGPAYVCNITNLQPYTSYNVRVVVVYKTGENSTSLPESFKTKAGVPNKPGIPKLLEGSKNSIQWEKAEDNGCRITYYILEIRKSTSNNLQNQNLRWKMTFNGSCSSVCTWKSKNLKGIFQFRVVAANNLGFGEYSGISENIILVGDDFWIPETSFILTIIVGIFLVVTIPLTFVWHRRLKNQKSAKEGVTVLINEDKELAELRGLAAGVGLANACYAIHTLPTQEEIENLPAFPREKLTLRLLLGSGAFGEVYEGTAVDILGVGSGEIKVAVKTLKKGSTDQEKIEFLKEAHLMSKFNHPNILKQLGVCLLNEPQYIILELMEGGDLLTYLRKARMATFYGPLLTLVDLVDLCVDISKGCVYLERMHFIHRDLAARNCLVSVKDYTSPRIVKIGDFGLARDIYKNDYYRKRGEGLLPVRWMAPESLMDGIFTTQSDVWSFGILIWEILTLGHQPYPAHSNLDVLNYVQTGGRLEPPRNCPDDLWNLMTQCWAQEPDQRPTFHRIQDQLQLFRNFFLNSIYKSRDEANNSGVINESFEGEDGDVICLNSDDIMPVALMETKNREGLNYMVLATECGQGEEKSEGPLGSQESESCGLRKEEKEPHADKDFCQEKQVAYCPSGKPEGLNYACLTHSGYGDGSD

KM12 [17] = assay: Cell cycle arrest in human KM12 cells assessed as accumulation of cells at greater G1 phase at 62.5 nM measured after 48 hrs by AnnexinV-FITC/PI staining based flowcytometry method relative to control; format: functional
KM12 [18] = assay: Cell cycle arrest in human KM12 cells assessed as accumulation of cells at G1 phase at 125 nM measured after 48 hrs by AnnexinV-FITC/PI staining based flowcytometry method relative to control; format: functional
KM12 [19] = assay: Induction of apoptosis in human KM12 cells assessed as early apoptotic cells at 500 nM measured after 48 hrs by AnnexinV-FITC/PI staining based flowcytometry assay relative to control; format: functional; summary of the method: as §3
KM12 [20] = assay: Induction of apoptosis in human KM12 cells assessed as viable cells at 500 nM measured after 48 hrs by AnnexinV-FITC/PI staining based flowcytometry assay relative to control; format: functional; conditions: read-out: Activity
Summary of the method: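 10^5 cells in Annexin V binding buffer stained with FITC-Annexin V and PI for 10 min at room temperature in the dark, diluted with PBS and analysed by flow cytometry (FITC 494/518 nm, PI 535/617 nm).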

KM12 [21] = assay: Induction of apoptosis in human KM12 cells assessed as late apoptotic cells at 62.5 nM measured after 48 hrs by AnnexinV-FITC/PI staining based flowcytometry assay relative to control; format: functional; summary of the method: as §3
KM12 [22] = assay: Induction of apoptosis in human KM12 cells assessed as late apoptotic cells at 500 nM measured after 48 hrs by AnnexinV-FITC/PI staining based flowcytometry assay relative to control; format: functional; summary of the method: as §3
KM12 [23] = assay: Induction of apoptosis in human KM12 cells assessed as early apoptotic cells at 1000 nM measured after 48 hrs by AnnexinV-FITC/PI staining based flowcytometry assay relative to control; format: functional; summary of the method: as §3
A549 = assay: cells; conditions: Homo sapiens, A549, 72 h
KM12 [24] = assay: Induction of apoptosis in human KM12 cells assessed as early apoptotic cells at 62.5 nM measured after 48 hrs by AnnexinV-FITC/PI staining based flowcytometry assay relative to control; format: functional; summary of the method: as §3
[25] = molecular target: Serine/threonine-protein kinase PAK 4 (Homo sapiens) (UniProt O96013); assay: Inhibition of recombinant GST-tagged human PAK4 (295 to 591 residues) expressed in baculovirus expression system at 1 uM measured by select screen assay relative to control; summary of the method: as §2
[26] = Oral bioavailability in Sprague dawley rat at 3 mg/kg; format: ADME, organism-based; conditions: in vivo; summary of the method: as §1

CN1CCN(c2ccc(C(=O)Nc3n[nH]c4c3CN(Cc3cc(F)cc(F)c3)C4(C)C)cc2)CC1
Activity (KM12 [1]): 7.77% | MRT [2]: 1.85 h | inhibition [3]: 99% | Activity (KM12 [4]): 32.95% | remaining at 10 min [5]: 96.8% | IC50 (THLE-2): > 100000 nM | Activity (KM12 [6]): 0.07% | half-life [7]: > 4.82 h | inhibition [8]: 2% | inhibition [9]: 6% | Activity (KM12 [10]): 2.45% | IC50 (KM12 [11]): 82 nM | Activity (KM12 [12]): 21.5% | inhibition [13]: 76% | IC50 [14]: 17 nM | AUC(0-inf) [15]: 2080 ng·h/mL | inhibition [16]: 10% | Activity (KM12 [17]): 4.25% | Activity (KM12 [18]): 56.6% | Activity (KM12 [19]): 35.84% | viability at 0.5 µM (KM12 [20]): 25% | Activity (KM12 [21]): 9.89% | Activity (KM12 [22]): 39.1% | Activity (KM12 [23]): 36.3% | IC50 (A549): 72300 nM | Activity (KM12 [24]): 19.55% | inhibition [25]: 4% | bioavailability [26]: 44.3%
